# Experiments:
# [1] = target: T1, Polyunsaturated fatty acid 5-lipoxygenase (Homo sapiens, UniProt P09917); assay: Inhibition of 5-LO activity in ionophore A23187 and arachidonic-stimulated human intact PMNL; type: functional
# T1 sequence (P09917 whole entry): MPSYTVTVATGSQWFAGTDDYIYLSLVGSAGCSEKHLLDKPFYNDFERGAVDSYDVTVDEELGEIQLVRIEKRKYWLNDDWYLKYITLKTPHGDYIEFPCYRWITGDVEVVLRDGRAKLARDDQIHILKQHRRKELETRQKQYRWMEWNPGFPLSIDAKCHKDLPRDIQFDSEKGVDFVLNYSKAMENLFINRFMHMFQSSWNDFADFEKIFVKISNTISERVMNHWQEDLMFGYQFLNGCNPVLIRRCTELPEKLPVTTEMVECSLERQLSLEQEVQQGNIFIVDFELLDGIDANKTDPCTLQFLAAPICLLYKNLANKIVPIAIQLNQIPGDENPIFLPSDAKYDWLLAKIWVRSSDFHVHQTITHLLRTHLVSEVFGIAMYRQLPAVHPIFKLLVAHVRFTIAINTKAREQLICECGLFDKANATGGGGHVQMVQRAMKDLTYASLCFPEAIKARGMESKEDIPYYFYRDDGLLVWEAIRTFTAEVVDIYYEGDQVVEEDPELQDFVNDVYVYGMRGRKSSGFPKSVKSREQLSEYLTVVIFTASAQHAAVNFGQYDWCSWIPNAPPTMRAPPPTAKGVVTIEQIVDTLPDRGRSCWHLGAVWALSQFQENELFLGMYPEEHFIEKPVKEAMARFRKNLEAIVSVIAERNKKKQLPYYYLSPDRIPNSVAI
# How it was run: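 Freshly isolated human PMNL from healthy-donor leukocyte concentrates (dextran sedimentation, Nycoprep, hypotonic erythrocyte lysis), 5 × 10^6 cells/mL in PBS pH 7.4 with 1 mg/mL glucose and 1 mM CaCl2. 5-LO products analysed by HPLC; n ≥ 3, mean ± SEM.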
# [2] = target: T1, Polyunsaturated fatty acid 5-lipoxygenase; assay: Inhibition of partially purified human 5-LO expressed in Escherichia coli
# How it was run: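 Recombinant 5-LO from E. coli MV1190 (pT3-5LO, expressed at 27 °C), partially purified by ammonium sulfate precipitation and ATP-agarose chromatography of the S100 fraction. 0.5 µg protein in PBS pH 7.4 with 1 mM EDTA and 1 mM ATP, compound 5-10 min at 4 °C. Started with 2 mM CaCl2 and 20 µM arachidonic acid, 10 min at 37 °C, methanol stop. HPLC product analysis as remaining activity; n ≥ 3, mean ± SEM.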
# [3] = target: T2, Polyunsaturated fatty acid 5-lipoxygenase (Homo sapiens) (UniProt P09917); assay: Inhibition of partially purified human 5-LO expressed in Escherichia coli assessed as remaining 5-LO activity at 1 uM; values are per cent of control
# T2 sequence (whole entry): T1 sequence (P09917 whole entry)
# [4] = target: T2, Polyunsaturated fatty acid 5-lipoxygenase (Homo sapiens); assay: Inhibition of partially purified human 5-LO expressed in Escherichia coli assessed as remaining 5-LO activity at 10 uM; values are per cent of control
structure (smiles),measurement,setting,value
CCCOc1cc(C)c2c(c1C)CC(C(C)C(=O)Nc1ccccn1)CC2 (stereo unspecified),IC50,[1],0.9 µM
same,IC50,[2],6 µM
Cc1cc(OCCN(C)C)c(C)c2c1CCC(C(C)C(=O)Nc1ccccn1)C2 (stereo unspecified),residual activity,[3],56%
same,residual activity,[4],73%
Cc1nnsc1C(=O)Nc1nc2c(s1)CC1(C)CCC3C(C)C(=O)OC3C1C2C (stereo unspecified),IC50,[1],10 µM
same,IC50,[2],> 10 µM
same,residual activity,[3],87%
same,residual activity,[4],88%
COc1cc(C)c2c(c1C)CC(C(C)C(=O)Nc1nccs1)CC2 (stereo unspecified),residual activity,[3],73%
same,residual activity,[4],56%
COc1cc(C(=O)Nc2nc3c(s2)C[C@]2(C)CC[C@@H]4[C@H](OC(=O)[C@H]4C)[C@H]2[C@@H]3C)cc(OC)c1OC,IC50,[1],0.9 µM
same,IC50,[2],> 10 µM
same,residual activity,[3],65%
same,residual activity,[4],60%
CCCOc1cc(C)c2c(c1C)CC(C(C)C(=O)NCc1cccs1)CC2 (stereo unspecified),IC50,[1],8 µM
same,IC50,[2],3 µM
COc1ccc(C(=O)Nc2nc3c(s2)CC2(C)CCC4C(C)C(=O)OC4C2C3C)cc1 (stereo unspecified),IC50,[1],6 µM
same,IC50,[2],> 10 µM
same,residual activity,[3],57%
same,residual activity,[4],78%
CC1C(=O)OC2C1CCC1(C)Cc3sc(NC(=O)Nc4ccc(F)cc4F)nc3C(C)C21 (stereo unspecified),IC50,[1],7 µM
same,IC50,[2],0.6 µM
same,residual activity,[3],46%
same,residual activity,[4],52%
Cc1cc(OCCN2CCOCC2)c(C)c2c1CCC(C(C)C(=O)Nc1nccs1)C2 (stereo unspecified),residual activity,[3],74%
same,residual activity,[4],62%
COc1ccccc1CC(=O)Nc1nc2c(s1)CC1(C)CCC3C(C)C(=O)OC3C1C2C (stereo unspecified),IC50,[1],4 µM
same,IC50,[2],> 10 µM
same,residual activity,[3],87%
same,residual activity,[4],86%
CC1C(=O)OC2C1CCC1(C)Cc3sc(NC(=O)NCc4ccccc4)nc3C(C)C21 (stereo unspecified),IC50,[1],3 µM
same,IC50,[2],> 10 µM
same,residual activity,[3],78%
same,residual activity,[4],54%
COc1cc(C)c2c(c1C)CC(C(C)C(=O)Nc1ccccn1)CC2 (stereo unspecified),IC50,[1],5 µM
same,IC50,[2],0.8 µM
same,residual activity,[3],54%
same,residual activity,[4],42%
CCCOc1cc(C)c2c(c1C)CC(C(C)C(=O)Nc1ncc(C)s1)CC2 (stereo unspecified),IC50,[1],1 µM
same,IC50,[2],0.8 µM
COc1cc(C)c2c(c1C)CC(C(C)C(=O)NCc1ccco1)CC2 (stereo unspecified),IC50,[1],> 10 µM
same,IC50,[2],0.9 µM
same,residual activity,[3],47%
same,residual activity,[4],41%
COc1cc(C)c2c(c1C)CC(C(C)C(=O)NCc1cccs1)CC2 (stereo unspecified),IC50,[1],8 µM
same,IC50,[2],> 10 µM
same,residual activity,[3],64%
same,residual activity,[4],64%
CC1C(=O)OC2C1CCC1(C)Cc3sc(NC(=O)c4ccc5c(c4)OCO5)nc3C(C)C21 (stereo unspecified),IC50,[1],2 µM
same,IC50,[2],> 10 µM
same,residual activity,[3],67%
same,residual activity,[4],96%
COc1cc(C)c2c(c1C)CC(C(C)C(=O)NC(C)(C)C)CC2 (stereo unspecified),IC50,[1],> 10 µM
same,IC50,[2],4 µM
same,residual activity,[3],55%
same,residual activity,[4],42%
CCCOc1cc(C)c2c(c1C)CC(C(C)C(=O)Nc1nccs1)CC2 (stereo unspecified),IC50,[1],0.8 µM
same,IC50,[2],1 µM
same,residual activity,[3],50%
same,residual activity,[4],36%
CC1C(=O)OC2C1CCC1(C)Cc3sc(NC(=O)C4CCCC4)nc3C(C)C21 (stereo unspecified),IC50,[1],8 µM
same,IC50,[2],10 µM
same,residual activity,[3],66%
same,residual activity,[4],52%
COCCOc1cc(C)c2c(c1C)CC(C(C)C(=O)NC1CCCC1)CC2 (stereo unspecified),IC50,[1],> 10 µM
same,IC50,[2],> 10 µM
same,residual activity,[3],67%
same,residual activity,[4],56%
Cc1cc(OCCN(C)C)c(C)c2c1CCC(C(C)C(=O)Nc1nccs1)C2 (stereo unspecified),IC50,[1],> 10 µM
same,IC50,[2],1 µM
same,residual activity,[3],55%
same,residual activity,[4],65%
CSc1cccc(NC(=O)Nc2nc3c(s2)CC2(C)CCC4C(C)C(=O)OC4C2C3C)c1 (stereo unspecified),IC50,[1],4 µM
same,IC50,[2],1 µM
same,residual activity,[3],55%
same,residual activity,[4],67%
